HMGR_II_inh: inhibitors of class II HMG-CoA reductase from Enterococcus faecalis. inhibition, % at 10 µM. purified E. faecalis HMGR, NADPH absorbance 340 nm kinetic. actives 0.41% (n = 190,000). AID 1066;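 active means inhibition above a set limit, the median over all tested compounds plus 3 SD, cut at about 9.5% in these data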;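 further: enzyme runs in reverse so mevalonate oxidation gives rising NADPH absorbance; 0% = complete reaction with DMSO and 100% = background rate lacking mevalonate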
Redox_H2O2_prof: compounds producing H2O2 with reducing agent – biochemical, NIH compound library profiling, artefact control for MLSCN library redox annotation, primary screen; DTT-dependent redox cycling H2O2, phenol red/HRP absorbance; 100% = 100 µM peroxide control, 0% = buffer; activation, % at 10 µM; actives 0.03% (n = 200,000);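 active means activation of at least 50% relative to the plate's high and low controls in the primary single-dose screen; inactive means activation below 50%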;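 further: compound incubated with DTT at 0.8 mM final as the reducing agent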
Rad51_HR_inh: Rad51 (human) homologous recombination inhibition; Q06609; hRad51 DNA strand exchange, fluorescence dequenching; inhibition, % at 10 µM; actives 0.085% (n = 200,000); AID 1385;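 active means inhibition above 40% at the single screening dose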;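 further: 0% = DMSO control wells and 100% = blanks with heterologous ssDNA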
Target sequence (Q06609 whole entry, looked up): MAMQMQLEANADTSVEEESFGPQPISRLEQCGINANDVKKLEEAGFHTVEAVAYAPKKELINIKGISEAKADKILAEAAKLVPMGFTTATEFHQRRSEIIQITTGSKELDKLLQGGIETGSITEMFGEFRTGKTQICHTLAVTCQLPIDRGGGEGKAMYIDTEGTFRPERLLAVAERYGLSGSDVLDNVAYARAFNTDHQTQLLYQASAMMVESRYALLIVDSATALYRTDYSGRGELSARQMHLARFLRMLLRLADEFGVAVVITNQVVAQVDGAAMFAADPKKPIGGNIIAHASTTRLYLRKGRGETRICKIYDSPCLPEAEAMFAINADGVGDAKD
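Material: hRad51 filaments on single-stranded DNA; Reagent: Donor/quencher-labelled 47-bp dsDNA substrate; Compound: 10 µM final, single point; Schedule: 37 °C 15-min filament assembly, 30-min compound preincubation, 15-min exchange; Technique: FRET fluorescence, excitation 485 nm, emission 520 nm; Benchmarks: control wells and blank wells on each plate.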
PKD1_inh: PKD1 (human) kinase inhibition; Q15139; PKD1 kinase fluorescence polarization assay; inhibition, % (no concentration beside the values); actives 0.056% (n = 200,000); in the data active means inhibition above about 50%
Pf_gametocyte: inhibitors of late stage P. falciparum gametocyte viability; P. falciparum stage V gametocytes, ATP luminescence, 24 h; inhibition, % at 10.9 µM; actives 0.065% (n = 150,000); AID 743093;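 active means inhibition above the mean plus 3 SD of compounds within the control limits, set per campaign, cut at about 38% in these data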;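 further: 0% = DMSO wells and 100% = medium only without gametocytes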
Calpain2_inh: calpain II (pig) inhibition; purified calpain II, fluorogenic peptide substrate, 30 min; inhibition, % at 16 µM; actives 0.37% (n = 220,000); AID 1236;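 active means inhibition above about 50%, limit read from the data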
Redox_H2O2_DR: confirmation of DTT-dependent redox cycling H2O2 generators; shares compounds with Redox_H2O2_prof; AID 1234; phenol red-HRP absorbance; EC50, µM; actives 40% (n = 60);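 active means EC50 under a set limit for hydrogen peroxide production with the reducing agent DTT present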
An asterisk follows results filed as active; / = no result given. Sampled rows, rich in hits. Any-hit rate of the full collection: about 0.81%.

SMILES HMGR_II_inh Redox_H2O2_prof Rad51_HR_inh PKD1_inh Pf_gametocyte Calpain2_inh Redox_H2O2_DR
O=C1C(Nc2ccccc2)=C/C(=N/S(=O)(=O)c2cccs2)c2ccccc21 -3 102* -11 -8 / -6 >50
CC(C)c1ccc(S(=O)(=O)/N=C2/C=C(Sc3ncn[nH]3)C(=O)c3ccccc32)cc1 3 93* -7 -7 / 13 13*
CN(C)/C=N/N(C)c1ncccc1[N+](=O)[O-] / / / / -7 -24 /
C=CCn1c(Cc2ccc(OC)cc2)nnc1SCC(=O)NCCc1ccccc1 -6 109* -1 3 / 20 >50
CC(C)Cn1c(N)c(C(=O)COC(=O)c2ccccc2Cl)c(=O)n(C)c1=O -6 0 4 1 14 43 /
CCOc1ccc(C(=O)NCC2CCN(CC3CCCCC3)CC2)cc1 / / / / -8 / /
Cc1ccc(C)c(S(=O)(=O)Nc2cc(SCC(=O)O)c(O)c3ccccc23)c1 5 101* 4 2 / 16 >50
Oc1ccccc1Cc1c(O)ccc2ccccc12 / / / / 7 / /
Cc1ccc(S(=O)(=O)/N=C2/C=C(Sc3ncn[nH]3)C(=O)c3ccccc32)c(C)c1 13* 83* 6 16 / 28 13*
O=C(COC(=O)c1ccc([N+](=O)[O-])s1)Nc1ncc(C(F)(F)F)cc1Cl -11 86* -61 3 -26 -32 >50
Cc1ccc(S(=O)(=O)/N=C2/C=C(Sc3ncn[nH]3)C(=O)c3ccccc32)cc1 -3 120* / -10 / -18 12*
CC(=O)ONC(=Nc1ccccc1)c1nonc1N / / -16 / 9 0 /
O=C(COC(=O)c1ccccc1OCc1ccccc1Cl)NC1CC1 3 88* 10 0 / -13 >50

Screening data (PubChem BioAssay)
